From ChEMBL document CHEMBL1135796, “Inhibition of nNOS activity in rat brain by synthetic kynurenines: structure-activity dependence” (J Med Chem, 2002)

Tests used:
[1] = Compound tested for solubility measured in 3% ethanol:water or in 3% methanol:water; NS is not soluble; assay type: ADME; conditions: buffer
[2] = target: Nitric oxide synthase 1 (Rattus norvegicus) (UniProt P29476); assay: Neuronal subtype of Neuronal nitric oxide synthase (nNOS) activity tested on Rat Striatal neurones at the concentration of 10e-5 (M)
Method in brief: (§1)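 Rat striatal crude homogenate (supernatant after 1000g, 5 min) as nNOS source. L-[3H]-arginine to L-[3H]-citrulline conversion: 10 µM L-arginine plus 50 nM tracer, H4biopterin, FAD, 0.1 mM CaCl2, pH 7.6. Compounds added over 10 pM–1 mM. Started with NADPH (0.75 mM final), 30 min at 37 °C. Blank omits NADPH. Activity expressed as % of untreated samples. Three experiments in triplicate, four striata each.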

Nitric oxide synthase 1 = Nitric oxide synthase 1 (Rattus norvegicus, UniProt P29476); assay: 50% inhibitory concentration against Neuronal nitric oxide synthase (nNOS) activity; method in brief: as §1
[3] = target: Nitric oxide synthase 1 (Rattus norvegicus) (UniProt P29476); assay: Neuronal subtype of Neuronal nitric oxide synthase (nNOS) activity tested on Rat Striatal neurones at the concentration of 10e-9 (M); method in brief: as §1
[4] = target: Nitric oxide synthase 1 (Rattus norvegicus) (UniProt P29476); assay: Neuronal subtype of Neuronal nitric oxide synthase (nNOS) activity tested on Rat Striatal neurones at the concentration of 10e-7 (M); method in brief: as §1
[5] = target: Nitric oxide synthase 1 (Rattus norvegicus) (UniProt P29476); assay: Neuronal subtype of Neuronal nitric oxide synthase (nNOS) activity tested on Rat Striatal neurones at the concentration of 10e-11 (M); method in brief: as §1
[6] = target: Nitric oxide synthase 1 (Rattus norvegicus) (UniProt P29476); assay: Neuronal subtype of Neuronal nitric oxide synthase (nNOS) activity tested on Rat Striatal neurones at the concentration of 0(M); method in brief: as §1
[7] = target: Nitric oxide synthase 1 (Rattus norvegicus) (UniProt P29476); assay: Neuronal subtype of Neuronal nitric oxide synthase (nNOS) activity tested on Rat Striatal neurones at the concentration of 10e-3 (M); method in brief: as §1

Sequence of Nitric oxide synthase 1 (Rattus norvegicus) (P29476 whole entry): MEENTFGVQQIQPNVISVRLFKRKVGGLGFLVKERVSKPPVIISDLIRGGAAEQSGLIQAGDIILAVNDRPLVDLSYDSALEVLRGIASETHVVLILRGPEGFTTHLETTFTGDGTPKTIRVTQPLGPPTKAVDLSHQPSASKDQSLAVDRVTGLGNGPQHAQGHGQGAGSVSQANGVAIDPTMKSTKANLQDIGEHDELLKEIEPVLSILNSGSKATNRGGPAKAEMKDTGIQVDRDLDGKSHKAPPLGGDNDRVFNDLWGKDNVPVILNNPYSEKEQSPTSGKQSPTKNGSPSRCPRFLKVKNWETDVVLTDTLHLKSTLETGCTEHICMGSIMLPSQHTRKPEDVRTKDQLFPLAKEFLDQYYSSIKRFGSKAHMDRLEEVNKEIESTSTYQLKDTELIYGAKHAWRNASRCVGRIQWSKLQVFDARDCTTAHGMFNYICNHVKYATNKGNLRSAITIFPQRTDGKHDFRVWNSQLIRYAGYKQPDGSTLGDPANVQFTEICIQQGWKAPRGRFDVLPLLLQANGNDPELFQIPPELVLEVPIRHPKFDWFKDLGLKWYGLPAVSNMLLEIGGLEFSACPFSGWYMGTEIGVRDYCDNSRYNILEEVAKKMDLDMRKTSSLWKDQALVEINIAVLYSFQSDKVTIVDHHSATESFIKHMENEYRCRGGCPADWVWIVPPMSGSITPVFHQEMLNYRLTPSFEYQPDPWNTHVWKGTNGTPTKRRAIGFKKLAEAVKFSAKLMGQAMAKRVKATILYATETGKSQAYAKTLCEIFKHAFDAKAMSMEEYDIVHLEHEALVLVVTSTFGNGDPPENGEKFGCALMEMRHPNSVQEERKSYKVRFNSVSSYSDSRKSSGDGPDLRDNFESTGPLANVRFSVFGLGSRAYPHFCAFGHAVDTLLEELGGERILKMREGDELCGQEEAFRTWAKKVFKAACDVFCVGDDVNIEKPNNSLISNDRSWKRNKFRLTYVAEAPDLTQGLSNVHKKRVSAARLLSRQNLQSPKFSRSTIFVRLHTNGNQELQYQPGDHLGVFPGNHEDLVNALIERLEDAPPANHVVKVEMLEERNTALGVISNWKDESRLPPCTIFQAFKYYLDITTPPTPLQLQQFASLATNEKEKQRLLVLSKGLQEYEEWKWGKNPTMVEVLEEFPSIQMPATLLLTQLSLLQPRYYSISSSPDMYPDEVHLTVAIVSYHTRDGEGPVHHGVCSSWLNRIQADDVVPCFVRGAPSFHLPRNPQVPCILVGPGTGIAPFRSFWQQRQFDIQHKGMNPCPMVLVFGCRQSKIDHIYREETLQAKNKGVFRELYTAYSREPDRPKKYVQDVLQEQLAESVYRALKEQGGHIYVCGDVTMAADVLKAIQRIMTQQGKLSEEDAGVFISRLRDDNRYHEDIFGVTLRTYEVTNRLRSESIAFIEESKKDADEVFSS
Sequence of Nitric oxide synthase 1 (P29476 whole entry): as above

| Compound | NS [1] | nNOS activity [2] [%] | nNOS activity [3] [%] | nNOS activity [4] [%] | nNOS activity [5] [%] | nNOS activity [6] [%] | nNOS activity [7] [%] | also measured |
| --- | --- | --- | --- | --- | --- | --- | --- | --- |
| CCCC(=O)NC(CC(=O)c1cccc(OC)c1)(C(=O)OCC)C(=O)OCC | Insoluble | – | – | – | – | – | – | – |
| CCCC(=O)NC(CC(=O)c1cc(OC)ccc1N)C(=O)O (stereo not given) | – | 67.4 | 82.1 | 77.3 | 85.8 | 100 | 55 | IC50 (Nitric oxide synthase 1): > 1000 µM |
| CCCC(=O)NC(CC(=O)c1cccc(OC)c1)C(=O)O (stereo not given) | – | 99.7 | 101 | 101 | 99.9 | 100 | 105 | – |
| CCOC(=O)C(CC(=O)c1cccc(OC)c1)(NC(=O)C1CCCCC1)C(=O)OCC | Insoluble | – | – | – | – | – | – | – |
| COc1ccc(NCc2ccccc2)c(C(=O)CC(NC(C)=O)C(=O)O)c1 (stereo not given) | – | 98.2 | 101 | 100 | 101 | 100 | 100 | – |
| CCOC(=O)C(CC(=O)c1cccc(OC)c1)(NC(=O)c1ccccc1)C(=O)OCC | Insoluble | – | – | – | – | – | – | – |
| CCCC(=O)NC(CC(=O)c1cc(OC)ccc1N)(C(=O)OCC)C(=O)OCC | Insoluble | – | – | – | – | – | – | – |
| CCOC(=O)C(CC(=O)c1cccc([N+](=O)[O-])c1)(NC(=O)CC)C(=O)OCC | Insoluble | – | – | – | – | – | – | – |
| CCCC(=O)NC(CCC(=O)c1ccccc1)(C(=O)OCC)C(=O)OCC | Insoluble | – | – | – | – | – | – | – |
| C/C=C/C(=O)NC(CC(=O)c1cccc(OC)c1)(C(=O)OCC)C(=O)OCC | Insoluble | – | – | – | – | – | – | – |
| COc1cccc(C(=O)CC(NC(C)=O)C(=O)O)c1 (stereo not given) | – | 103 | 100 | 87.2 | 92.7 | 100 | 95.7 | – |
| CCOC(=O)C(CC(=O)c1cccc(OC)c1)(NC(=O)C1CC1)C(=O)OCC | Insoluble | – | – | – | – | – | – | – |
| CCOC(=O)C(CC(=O)c1cc(OC)ccc1NCc1ccccc1)(NC(C)=O)C(=O)OCC | Insoluble | – | – | – | – | – | – | – |
| CCOC(=O)C(CC(=O)c1cccc([N+](=O)[O-])c1)(NC(C)=O)C(=O)OCC | Insoluble | – | – | – | – | – | – | – |
| CCOC(=O)C(CC(=O)c1cc(OC)ccc1N(C)C)(NC(C)=O)C(=O)OCC | Insoluble | – | – | – | – | – | – | – |
| COc1ccc(N(C)C)c(C(=O)CC(NC(C)=O)C(=O)O)c1 (stereo not given) | – | 101 | 99.9 | 99.6 | 100 | 100 | 99 | – |
| CCCC(=O)NC(C(=O)OCC)(C(=O)OCC)C(C)C(=O)c1ccccc1 (stereo not given) | Insoluble | – | – | – | – | – | – | – |
| COc1ccc(N)c(C(=O)CC(NC(C)=O)C(=O)O)c1 (stereo not given) [KYNURENIN] | – | 64 | 73.4 | 65.8 | 78.6 | 100 | 31.5 | IC50 (Nitric oxide synthase 1): 41 µM |
